One block for each compound: values may come before it. Active and inactive are the calls of the source. The rule behind the calls is not given here.
How the values were obtained:
Cannabinoid receptor 1 [1] = target: T1, Cannabinoid receptor 1 (Homo sapiens, UniProt P21554); experiment: biochemical; format: cell-based, HEK293
Cannabinoid receptor 2 = Cannabinoid receptor 2 (Homo sapiens, UniProt P34972); experiment: Displacement of [3H][…] from human CB2 receptor expressed in HEK293 cells; format: cell-based
Cannabinoid receptor 2, sequence (P34972 whole entry): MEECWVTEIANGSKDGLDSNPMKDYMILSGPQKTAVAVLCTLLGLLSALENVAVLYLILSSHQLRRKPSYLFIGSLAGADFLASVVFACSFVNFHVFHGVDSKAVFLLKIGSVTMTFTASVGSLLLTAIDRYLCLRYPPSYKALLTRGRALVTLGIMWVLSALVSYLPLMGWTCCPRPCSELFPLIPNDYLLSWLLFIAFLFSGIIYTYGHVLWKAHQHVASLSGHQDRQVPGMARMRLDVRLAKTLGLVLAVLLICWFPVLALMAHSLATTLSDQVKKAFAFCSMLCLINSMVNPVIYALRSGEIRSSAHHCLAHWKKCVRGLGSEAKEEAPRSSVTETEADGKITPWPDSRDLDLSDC
How it was run: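 HEK 293 membranes expressing human CB-2 (3.3 µg protein) incubated with 0.3 nM [3H]CP 55940 and varying competitor concentrations. Binding buffer: 50 mM Tris pH 7.4, 2.5 mM EDTA, 5 mM MgCl2, 0.1% fatty-acid-free BSA; 90 min at 30 °C with shaking. Nonspecific binding defined with 10 µM WIN 55212-2. Filtered through GF/C plates, read by scintillation counting. Nonlinear regression; mean of two or more triplicate runs.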

Cannabinoid receptor 1 [2] = target: T1, Cannabinoid receptor 1; experiment: Antagonist activity at human CB1 receptor expressed in CHOK1 cells assessed as inhibition of forskolin-stimulated cAMP levels; format: functional, cell-based; conditions: CHO-K1
How it was run: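 Incubated 20 min at 37 °C with graded agonist plus 3 µM forskolin (final), with or without a fixed antagonist concentration. cAMP measured by scintillation proximity assay. Kb from the agonist EC50 concentration ratio: pKb = log(CR−1) − log B.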

Rattus norvegicus [3] = experiment: Reduction of body weight in Zucker fa/fa rat at 10 mg/kg, po after 8 days; format: functional; design: scale not given: the % may be the effect or the level left
How it was run: (§1)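 Two-day baseline body weight and 24 h food and water intake, then weight-matched into groups. Daily oral dose of 1, 5 or 10 mg/kg suspension (2 mL/kg) before the nocturnal feeding phase. Body weight recorded daily; change versus vehicle-treated rats.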

Rattus norvegicus [4] = experiment: Reduction of food intake in fasted-refed Wistar rat at 10 mg/kg, po after 1.5 hrs; format: functional; design: scale not given: the % may be the effect or the level left
How it was run: (§2)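 Male Wistar rats, individually housed on mesh floors, 12-h/12-h light/dark cycle, fasted overnight (18 h). Single oral dose of vehicle or compound at 10 mg/kg (2 mL/kg), vehicle 30% cyclodextrin or PEG/MSA, 1 h before re-feeding. Cumulative food intake recorded at 30, 60, 90, 180 and 240 min, corrected for spillage. 10 rats per group; percent reduction versus vehicle.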

Rattus norvegicus [5] = experiment: Reduction of food intake in fasted-refed Wistar rat at 10 mg/kg, po after 4 hrs; format: functional; design: scale not given: the % may be the effect or the level left
How it was run: as §2

Rattus norvegicus [6] = experiment: Reduction of body weight in Zucker fa/fa rat at 10 mg/kg, po after 13 days; format: functional; design: scale not given: the % may be the effect or the level left
How it was run: as §1

Rattus norvegicus [7] = experiment: Reduction of food intake in fasted-refed Wistar rat at 10 mg/kg, po after 3 hrs; format: functional; design: scale not given: the % may be the effect or the level left
How it was run: as §2

Rattus norvegicus [8] = experiment: Reduction of food intake in fasted-refed Wistar rat at 10 mg/kg, po after 0.5 hrs; format: functional; design: scale not given: the % may be the effect or the level left
How it was run: as §2

Rattus norvegicus [9] = experiment: Reduction of food intake in fasted-refed Wistar rat at 10 mg/kg, po after 1 hr; format: functional; design: scale not given: the % may be the effect or the level left
How it was run: as §2

Rattus norvegicus [10] = experiment: Reduction of body weight in Zucker fa/fa rat at 1 mg/kg, po after 13 days; format: functional, Zuker fa/fa; design: scale not given: the % may be the effect or the level left
How it was run: as §1

[11] = Cmax in Wistar rat plasma at 10 mg/kg, po; format: ADME, organism-based; design: dose 10 mg/kg, route oral
How it was run: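 Wistar rats dosed orally at 10 mg/kg, typically as a 30% cyclodextrin suspension or as a suspension in PEG400/25 mM methanesulfonic acid (80:20). Plasma levels sampled typically at 0.5, 1 and 2 h after dosing; Cmax taken from these time points.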

Rattus norvegicus [12] = experiment: Reduction of body weight in Zucker fa/fa rat at 5 mg/kg, po after 13 days; format: functional; design: scale not given: the % may be the effect or the level left
How it was run: as §1

Rattus norvegicus [13] = experiment: Reduction of food intake in fasted-refed Wistar rat at 10 mg/kg, po after 0.5 to 4 hrs; format: functional; design: scale not given: the % may be the effect or the level left
How it was run: as §2

Rattus norvegicus [14] = experiment: Effect on cumulative food intake in fasted-refed Wistar rat assessed as appetite suppression at 10 mg/kg, po; format: functional, organism-based; design: dose 10 mg/kg
How it was run: as §2

[15] = Drug level in Wistar rat brain at 10 mg/kg, po after 2 hrs; format: ADME, organism-based; design: dose 10 mg/kg, route oral; conditions: read-out: Drug uptake
How it was run: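 Brain levels measured 2 h after a 10 mg/kg oral dose to Wistar rats, within pharmacokinetic screening; oral vehicle was PEG/MSA suspension.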

T1 sequence (P21554 whole entry): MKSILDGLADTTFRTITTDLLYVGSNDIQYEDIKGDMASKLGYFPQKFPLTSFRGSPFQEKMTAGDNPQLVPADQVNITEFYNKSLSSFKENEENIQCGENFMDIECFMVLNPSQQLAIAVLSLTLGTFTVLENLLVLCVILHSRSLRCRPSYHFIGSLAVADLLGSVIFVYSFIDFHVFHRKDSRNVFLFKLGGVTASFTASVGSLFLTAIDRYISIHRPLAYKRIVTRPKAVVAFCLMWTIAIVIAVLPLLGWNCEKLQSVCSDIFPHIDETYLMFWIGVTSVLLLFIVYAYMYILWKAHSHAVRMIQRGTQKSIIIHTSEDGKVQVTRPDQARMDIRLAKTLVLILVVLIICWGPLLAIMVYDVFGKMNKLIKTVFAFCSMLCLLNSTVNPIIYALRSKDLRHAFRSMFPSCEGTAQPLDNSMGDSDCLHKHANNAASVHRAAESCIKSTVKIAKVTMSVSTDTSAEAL

Compound: Cc1ccc(-c2nc(C(=O)NC3CCCCC3)cn2-c2ccc(Cl)cc2)c(C)c1
Ki (Cannabinoid receptor 1 [1]): 0.0072 µM

Compound: O=C(N[C@@H]1c2ccccc2C[C@@H]1O)c1cn(-c2ccc(Cl)cc2)c(-c2ccccc2Cl)n1
Ki (Cannabinoid receptor 1 [1]): 0.018 µM | Ki (Cannabinoid receptor 2): 5.1 µM | Kb (Cannabinoid receptor 1 [2]): 0.0092 µM

Compound: COc1ccc(-n2cc(C(=O)NC3CCCCC3)nc2-c2ccc(Cl)cc2Cl)cc1
Ki (Cannabinoid receptor 1 [1]): 0.0049 µM

Compound: CCCCc1c(C(=O)N[C@H]2CCCC[C@@H]2O)nc(-c2ccccc2Cl)n1-c1ccc(Cl)cc1
Ki (Cannabinoid receptor 1 [1]): 0.01 µM

Compound: CCc1c(C(=O)N[C@H]2CCCC[C@@H]2O)nc(-c2ccccc2Cl)n1-c1ccc(Br)cc1
Activity (Rattus norvegicus [3]): 5.6% | Ki (Cannabinoid receptor 1 [1]): 0.0037 µM | Activity (Rattus norvegicus [4]): 62% | Activity (Rattus norvegicus [5]): 35% | Activity (Rattus norvegicus [6]): -10.6% | Activity (Rattus norvegicus [7]): 52% | Activity (Rattus norvegicus [8]): 63% | Activity (Rattus norvegicus [9]): 64% | Ki (Cannabinoid receptor 2): 2.7 µM | Kb (Cannabinoid receptor 1 [2]): 0.013 µM | Activity (Rattus norvegicus [10]): -1.9% | Cmax [11]: 2.1 µM | Activity (Rattus norvegicus [12]): -6.1%

Compound: O=C(NC1CCCCC1O)c1cn(-c2ccc(Cl)cc2)c(-c2ccc(Cl)cc2Cl)n1 (racemic)
Ki (Cannabinoid receptor 1 [1]): 0.022 µM | Activity (Rattus norvegicus [13]): 21% | Ki (Cannabinoid receptor 2): 1.1 µM | Kb (Cannabinoid receptor 1 [2]): 0.0044 µM

Compound: O=C(NC1CCCCC1)c1cn(-c2ccc(Cl)cc2)c(-c2ccc(Cl)cc2Cl)n1
Ki (Cannabinoid receptor 1 [1]): 0.0039 µM | Activity (Rattus norvegicus [14]): inactive | Ki (Cannabinoid receptor 2): 0.24 µM | Kb (Cannabinoid receptor 1 [2]): 0.018 µM | Cmax [11]: 0.05 µM

Compound: O=C(NC1CCCCC1)c1cn(-c2ccc(F)cc2)c(-c2ccc(Cl)cc2Cl)n1
Ki (Cannabinoid receptor 1 [1]): 0.0082 µM

Compound: COc1ccc(-n2cc(C(=O)NC3CCCCC3)nc2-c2ccccc2Cl)cc1
Ki (Cannabinoid receptor 1 [1]): 0.009 µM

Compound: Cc1c(C(=O)N[C@H]2CCCC[C@@H]2O)nc(-c2ccccc2Cl)n1-c1ccc(Cl)cc1
Ki (Cannabinoid receptor 1 [1]): 0.0069 µM

Compound: O=C(N[C@H]1c2ccccc2C[C@H]1O)c1cn(-c2ccc(Cl)cc2)c(-c2ccccc2Cl)n1
Ki (Cannabinoid receptor 1 [1]): 0.0063 µM | Ki (Cannabinoid receptor 2): 1.2 µM | Kb (Cannabinoid receptor 1 [2]): 0.0022 µM

Compound: O=C(N[C@H]1c2ccccc2C[C@@H]1O)c1cn(-c2ccc(Cl)cc2)c(-c2ccccc2Cl)n1 (racemic)
Ki (Cannabinoid receptor 1 [1]): 0.022 µM

Compound: Cc1c(C(=O)NN2CCCCC2)nn(-c2ccc(Cl)cc2Cl)c1-c1ccc(Cl)cc1 [RIMONABANT]
Activity (Rattus norvegicus [3]): 6.5%

Compound: O=C(N[C@H]1CCC[C@@H]1O)c1cn(-c2ccc(Cl)cc2)c(-c2ccccc2Cl)n1
Ki (Cannabinoid receptor 1 [1]): 0.029 µM | Activity (Rattus norvegicus [13]): 26% | Ki (Cannabinoid receptor 2): 6.3 µM | concentration at 2 h [15]: 0.33 µM | Kb (Cannabinoid receptor 1 [2]): 0.0097 µM | Cmax [11]: 2.11 µM

Compound: O=C(NC1CCCCC1)c1cn(-c2ccc(Cl)cc2)c(-c2ccccc2)n1
Ki (Cannabinoid receptor 1 [1]): 0.13 µM

Compound: CC1CCC(n2cc(C(=O)NC3CCCCC3)nc2-c2ccccc2Cl)CC1 (stereo not given)
Ki (Cannabinoid receptor 1 [1]): 0.017 µM

Compound: O=C(N[C@H]1CCCC[C@@H]1O)c1cn(-c2ccc(Cl)cc2)c(-c2ccccc2Cl)n1
Ki (Cannabinoid receptor 1 [1]): 0.029 µM | Activity (Rattus norvegicus [13]): 34% | Ki (Cannabinoid receptor 2): 5.3 µM | concentration at 2 h [15]: 0.11 µM | Kb (Cannabinoid receptor 1 [2]): 0.0071 µM | Cmax [11]: 1.64 µM

Compound: CCc1ccccc1-c1nc(C(=O)NC2CCCCC2)cn1-c1ccc(Cl)cc1
Ki (Cannabinoid receptor 1 [1]): 0.039 µM

Compound: O=C(NC1CCCCC1)c1cn(-c2ccc(Cl)cc2)c(-c2ccc(F)cc2F)n1
Ki (Cannabinoid receptor 1 [1]): 0.036 µM

Compound: Cc1ccc(-n2cc(C(=O)NC3CCCCC3)nc2-c2ccccc2Cl)cc1
Ki (Cannabinoid receptor 1 [1]): 0.0046 µM

Compound: Cc1ccccc1-c1nc(C(=O)NC2CCCCC2)cn1-c1ccc(Cl)cc1
Ki (Cannabinoid receptor 1 [1]): 0.021 µM | Ki (Cannabinoid receptor 2): > 1 µM | Kb (Cannabinoid receptor 1 [2]): 0.0073 µM

Results, then the compound that gave them:

Ki (Cannabinoid receptor 1 [1]): 1.1 µM
Compound: O=C(NC1CCCCC1)c1cn(-c2cccnc2)c(-c2ccccc2Cl)n1

Ki (Cannabinoid receptor 1 [1]): 0.02 µM
Compound: O=C(NC1CCCCC1)c1cn(-c2ccc(F)cc2)c(-c2ccccc2Cl)n1

Ki (Cannabinoid receptor 1 [1]): 0.095 µM
Compound: COc1ccccc1-c1nc(C(=O)NC2CCCCC2)cn1-c1ccc(Cl)cc1

Ki (Cannabinoid receptor 1 [1]): 0.019 µM
Compound: O=C(N[C@H]1CCCC[C@@H]1O)c1nc(-c2ccccc2Cl)n(-c2ccc(Cl)cc2)c1Br

Ki (Cannabinoid receptor 2): 2.3 µM
Compound: CCc1c(C(=O)N[C@H]2CCCC[C@@H]2O)nc(-c2ccccc2Cl)n1-c1ccc(Cl)cc1

Ki (Cannabinoid receptor 1 [1]): 0.017 µM
Compound: O=C(N[C@H]1Cc2ccccc2[C@H]1O)c1cn(-c2ccc(Cl)cc2)c(-c2ccccc2Cl)n1 (racemic)

Ki (Cannabinoid receptor 1 [1]): 0.041 µM
Compound: O=C(N[C@H]1Cc2ccccc2[C@@H]1O)c1cn(-c2ccc(Cl)cc2)c(-c2ccccc2Cl)n1 (racemic)

Ki (Cannabinoid receptor 1 [1]): 0.62 µM
Compound: CN[C@H]1CCCC[C@@H]1NC(=O)c1cn(-c2ccc(Cl)cc2)c(-c2ccc(Cl)cc2Cl)n1

Ki (Cannabinoid receptor 1 [1]): 0.0057 µM | Ki (Cannabinoid receptor 2): 2.7 µM | Kb (Cannabinoid receptor 1 [2]): 0.0014 µM
Compound: CCCc1c(C(=O)N[C@H]2CCCC[C@@H]2O)nc(-c2ccccc2Cl)n1-c1ccc(Cl)cc1

Ki (Cannabinoid receptor 1 [1]): 0.075 µM
Compound: O=C(N[C@@H]1CCC[C@H]1O)c1cn(-c2ccc(Cl)cc2)c(-c2ccccc2Cl)n1

Ki (Cannabinoid receptor 1 [1]): 0.097 µM | Kb (Cannabinoid receptor 1 [2]): 0.022 µM
Compound: O=C(N[C@@H]1CCCC[C@H]1O)c1cn(-c2ccc(Cl)cc2)c(-c2ccccc2Cl)n1

Ki (Cannabinoid receptor 1 [1]): 0.0022 µM | Ki (Cannabinoid receptor 2): 2.3 µM | Kb (Cannabinoid receptor 1 [2]): 0.011 µM
Compound: O=C(NC1CCCCC1)c1cn(-c2ccc(Cl)cc2)c(-c2ccccc2Cl)n1

Ki (Cannabinoid receptor 1 [1]): 0.27 µM
Compound: N[C@H]1CCCC[C@@H]1NC(=O)c1cn(-c2ccc(Cl)cc2)c(-c2ccc(Cl)cc2Cl)n1

Ki (Cannabinoid receptor 1 [1]): 0.025 µM
Compound: O=C(NC1CCCCC1)c1cn(-c2ccc(Cl)cc2)c(-c2cc(Cl)ccc2Cl)n1

Ki (Cannabinoid receptor 1 [1]): 0.0019 µM
Compound: Cc1ccc(-n2cc(C(=O)NC3CCCCC3)nc2-c2ccc(Cl)cc2Cl)cc1

Ki (Cannabinoid receptor 1 [1]): 0.018 µM
Compound: CC(C)c1c(C(=O)N[C@H]2CCCC[C@@H]2O)nc(-c2ccccc2Cl)n1-c1ccc(Cl)cc1

Ki (Cannabinoid receptor 1 [1]): 0.034 µM
Compound: CN(C(=O)c1cn(-c2ccc(Cl)cc2)c(-c2ccccc2Cl)n1)C1CCCCC1

Ki (Cannabinoid receptor 1 [1]): 0.92 µM
Compound: CN[C@@H]1CCCC[C@H]1NC(=O)c1cn(-c2ccc(Cl)cc2)c(-c2ccc(Cl)cc2Cl)n1

Ki (Cannabinoid receptor 1 [1]): 0.94 µM
Compound: N[C@@H]1CCCC[C@H]1NC(=O)c1cn(-c2ccc(Cl)cc2)c(-c2ccc(Cl)cc2Cl)n1

Source: ChEMBL document CHEMBL1144643, “Optimization of imidazole amide derivatives as cannabinoid-1 receptor antagonists for the treatment of obesity” (Bioorg Med Chem Lett, 2007)
